Activity calls are given as the source filed them. No cut-off for these calls is given here.

A short description of series [1]: Selectivity index, ratio of IC50 for cytotoxicity against BGM cells assessed as reduction in cell viability in dark to IC50 for cytotoxicity against human HeLA cells assessed as reduction in cell viability in dark. The class given is toxicity, cell-based. The following applies: African green monkey (BGM cells), BGM cells versus HeLa cells, read-out: Ratio IC50. The essentials:
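Selectivity factor is the dark IC50 in BGM normal renal cells over the dark IC50 in HeLa cells. Both come from the MTT phototoxicity procedure without irradiation.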

Series [2] can be described thus: Selectivity index, ratio of IC50 for cytotoxicity against CHO cells to IC50 for antiproliferative activity against A2780 cells. The class given is toxicity, cell-based. The following applies: Chinese hamster (CHO cells); human (A2780 cells), CHO cells versus A2780 cells; read-out: Ratio IC50. The essentials: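 Selectivity factor is the IC50 in CHO cells over the IC50 in A2780 cells. Both were measured after 48 h of continuous treatment by MTT.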

Series [3] has as its system HeLa. As to the kind of experiment: Induction of ROS generation in human HeLa cells at 5 uM incubated for 1 hr in dark followed by irradiation with visible light for 1 hr under normoxic condition in presence of 5 mM NAC by DCFH-DA staining based flow cytometric analysis. In kind it is functional, cell-based. The following applies: time 2.0 hrs. Summed up: (§1)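 HeLa cells were seeded at 2 × 10^4/well for 24 h under 21% or 2% O2. They were co-treated with 5 μM compound plus a scavenger, which stayed present throughout: NAC 5 mM, NaN3 5 mM, mannitol 50 mM, tiron 5 mM, sodium pyruvate 10 mM or Trolox 0.1 mM. Cells were held 1 h dark, then 1 h under visible light, stained 30 min with 10 μM DCFH-DA, trypsinized and analysed by flow cytometry. At least two independent experiments, n = 3.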

Series [4] relates to HeLa. As to the kind of experiment: Induction of ROS generation in human HeLa cells at 5 uM incubated for 1 hr in dark followed by irradiation with visible light for 1 hr under hypoxic condition in presence of 5 mM NAC by DCFH-DA staining based flow cytometric analysis. The class given is functional, cell-based. The following applies: time 2.0 hrs. Summed up: as §1
The nature of series [5]: Drug uptake in mitochondria of human HeLa cells assessed as drug accumulation at 1 uM measured after 30 mins by confocal microscopic analysis. The following applies: 0.5 h. In kind it is ADME. Summed up: (§2)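 HeLa cells in high-glucose DMEM with 10% fetal calf serum were seeded on glass-bottom dishes for 24 h, then loaded with compound for 30 min at 37 °C. They were washed three times with DPBS and kept in phenol-red-free low-glucose DMEM. Live cells were imaged by confocal microscopy at 37 °C with 5% CO2, excited at 561 nm, with emission collected from 570 to 670 nm.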

Series [6] deals with HeLa. As to the kind of experiment: Induction of superoxide anion generation in human HeLa cells assessed as increase in DHE fluorescence at 5 uM incubated for 1 hr in dark followed by irradiation with visible light for 1 hr under hypoxic condition in presence of tiron by DHE staining based flow cytometric analysis. The following applies: time 2.0 hrs. In general terms: Flow cytometry measures light scatter and fluorescence of single cells or particles in a stream.

Series [7] deals with HeLa. As to the kind of experiment: Induction of mitochondrial membrane potential loss in human HeLa cells at 5 uM measured after 24 hrs by JC-1 dye-based flow cytometric analysis. In kind it is functional, cell-based. Summed up:
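HeLa cells were seeded at 1.5 × 10^5 in 12-well plates for 24 h and treated for 24 h. Vehicle control held 0.4% DMSO and antimycin A (50 μM) served as positive control. Cells were stained with JC-1 (1 μM, 20 min) and analysed by flow cytometry (10^4 events; ex 488 nm; green 530 nm and red 585 nm channels). At least two independent experiments.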

For series [8], the system named is HeLa. Description: Effect on cell cycle distribution in human HeLa cells assessed as reduction in G1 phase population at 5 uM preincubated for 30 mins in dark followed by light irradiation for 1 hr by RNase/propidium iodide staining based FACS analysis. The following applies: time 1.5 hrs. The class given is functional. The essentials: (§3)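 HeLa cells were seeded at 1.5 × 10^5/well and treated for 0.5 h, with or without 1 h visible-light irradiation, followed by 24 h recovery. Cells were fixed in ice-cold 70% ethanol for 1 h and stained with PI (40 μg/mL) plus RNase (1 μg/mL) for 30 min at 310 K. Analysis was by flow cytometry in the FL2-A channel. At least two independent experiments, n = 3.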

A short description of series [9]: Phototoxicity index, ratio of IC50 for cytotoxicity against human HeLa cells assessed as reduction in cell viability in dark under hypoxic condition to IC50 for phototoxicity against human HeLa cells upon LED light irradiation under hypoxic condition. In kind it is toxicity, cell-based. Summed up:
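Phototoxic index is the dark IC50 over the irradiated IC50 in HeLa cells. Both come from the MTT schedule of 1 h dark incubation plus 1 h visible-LED irradiation, then recovery in drug-free medium, run under 21% or 2% O2 as stated in the line.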

The test system of series [10] is HeLa. Description: Induction of ROS generation in human HeLa cells at 5 uM incubated for 1 hr in dark followed by irradiation with visible light for 1 hr under normoxic condition in presence of Trolox by DCFH-DA staining based flow cytometric analysis. The following applies: time 2.0 hrs. In kind it is functional, cell-based. The essentials: as §1
Series [11] is described as follows: Drug uptake in human HeLa cells at 1 uM incubated for 30 mins by confocal microscopic analysis. In kind it is ADME, cell-based. The following applies: 0.5 h. The essentials:
as §2

The test system of series [12] is HeLa. Description: Induction of apoptosis in human HeLa cells assessed as increase in total apoptotic cells at 5 uM preincubated for 30 mins in dark followed by irradiation for 1 hr and measured after 24 hrs by Annexin V-FITC/ Propidium iodide staining based flow cytometry analysis. The following applies: time 25.5 hrs. In kind it is functional, cell-based. Summed up: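 HeLa cells were seeded at 1.5 × 10^5/well overnight and treated for 0.5 h, with or without 1 h visible-light irradiation, followed by 24 h recovery. Cells were trypsinized, resuspended in binding buffer, labelled with FITC-Annexin V and propidium iodide for 15 min at room temperature in the dark, and analysed by flow cytometry. Cisplatin (30 μM) served as positive control.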

Series [13] deals with HeLa. Description: Induction of autophagy in human HeLa cells assessed as increase in MDC-positive autophagic vesicles at 5 uM preincubated for 30 mins followed by light irradiation for 1 hr and further incubated for 6 hrs in drug-free medium by MDC staining based confocal microscopic analysis. In kind it is functional, cell-based. The following applies: time 1.5 hrs. The essentials: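 HeLa cells were seeded at 1.5 × 10^4 cells/cm2 in chamber slides and given 0.5 h compound incubation, then 1 h visible-light irradiation. Medium was replaced for a 6 h recovery. Cells were stained with monodansylcadaverine (0.05 mM in PBS, 10 min, 310 K) and imaged by confocal microscopy (ex 405 nm). Vacuoles were counted in at least 10 cells from two experiments. Controls were starvation in EBSS for 2 h and resveratrol 50 μM for 2 h.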

The nature of series [14]: Drug uptake in nucleolus of human HeLa cells assessed as drug accumulation at 1 uM measured after 30 mins by confocal microscopic analysis. The class given is ADME, subcellular. The following applies: 0.5 h. Summed up:
as §2

For series [15], the system named is HeLa. As to the kind of experiment: Induction of ROS generation in human HeLa cells assessed as increase in intracellular ROS level at 5 uM incubated for 1 hr in dark followed by irradiation with visible light for 1 hr under hypoxic condition by DCFH-DA staining based flow cytometric analysis. In kind it is functional, cell-based. The following applies: time 2.0 hrs. The essentials:
as §1

For series [16], the system named is HeLa. As to the kind of experiment: Induction of ROS generation in human HeLa cells at 5 uM incubated for 1 hr in dark followed by irradiation with visible light for 1 hr under normoxic condition in presence of NaN3 by DCFH-DA staining based flow cytometric analysis. In kind it is functional, cell-based. The following applies: time 2.0 hrs. The essentials:
as §1

Series [17] concerns HeLa. Description: Induction of autophagy in human HeLa cells […] pretreated with wortmannin for 1 hr followed by irradiation schedule for 1 hr by MDC staining based confocal microscopic analysis. In kind it is functional.
The subject of series [18] is HeLa. Description: Effect on cell cycle distribution in human HeLa cells at 5 uM incubated for 30 mins in dark by RNase/propidium iodide staining based FACS analysis. The class given is functional. The essentials:
as §3

Series [19] in a line: Induction of singlet oxygen generation in air-saturated DCM solution assessed as reduction in 1,3-diphenylisobenzofuran absorption irradiated with 505 nanometer green light by DPBF-based assay. The class given is functional.

As to `CN(C)c1ccc2c(c1)O/C(=C(/C#N)c1cc[n+](CC(F)(F)F)cc1)C=C2C(F)(F)F`, the selectivity ratio in series [1] amounted to 1.9.

`CCN(CC)c1ccc2c(c1)O/C(=C(/C#N)c1cc[n+](CC(=O)NCCCN)cc1)C=C2C`: the selectivity ratio in series [2] is greater than 2.4.

With `CCN(CC)c1ccc2c(c1)O/C(=C(/C#N)c1cc[n+](CC(=O)NCCCNC(=O)OC(C)(C)C)cc1)C=C2C`, the selectivity ratio in series [1] was determined as 2.7.

For the molecule `CCN(CC)c1ccc2c(c1)O/C(=C(/C#N)c1cc[n+](CC(F)(F)F)cc1)C=C2C`, the result in the series with HeLa [3], in the series with HeLa [4], with HeLa [7], with HeLa [10], in the series with HeLa [13] and in the series on HeLa [15] was inactive. Also, the outcome in the series with HeLa [16] and in the series on HeLa [18] was inactive. For the same molecule, the Drug uptake result in series [5], in series [11] and in [14] was “Active” each time. Also, in [1], the selectivity ratio was 4.3. The outcome (with HeLa [6]; in the series on HeLa [8]; with HeLa [12]; in the series with HeLa [17]; in series [19]) was Active. Besides, the “Ratio IC50” value in [9] was 4.7.

Source of the values: ChEMBL document CHEMBL5032534, “COUPY Coumarins as Novel Mitochondria-Targeted Photodynamic Therapy Anticancer Agents” (J Med Chem, 2021).
